pIC50: −log10 of the molar value. Activity calls are given as the source filed them. The rule behind the calls is not given here.
Experiments:
A549 [1] = assay: Reversal of inhibition of invasion in human A549 cells at 10 uM in presence of N-acetyl-l-cysteine; type: functional, cell-based
How it was run: (§1)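 Transwell migration with 8 µm inserts, or Matrigel-coated inserts for invasion: 5 × 10^4 A549 cells in serum-free medium placed in the upper chamber over medium with 10% FBS, 24 h at 37 °C, 5% CO2. Migrated cells stained, dye extracted and read at 560 nm. Reported as percent of control; compound tested at 1 and 10 µM, with NAC pretreatment in reversal tests.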

A549 [2] = assay: Induction of apoptosis in human A549 cells assessed as DNA fragmentation after 12 hrs; type: functional, cell-based
How it was run: (§2)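 Apoptosis by cytoplasmic mono- and oligonucleosomes (nucleosome ELISA): A549 cells given 1, 10 or 100 µM for 6, 12, 18 or 24 h and lysed, then lysate assayed photometrically. Expressed relative to control; three experiments, mean ± SE, ANOVA with Dunnett's test.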

A549 [3] = assay: Induction of apoptosis in human A549 cells assessed as apoptotic nucleosome at 100 uM after 6 hrs; type: functional; how it was run: as §2
A549 [4] = assay: Cell cycle arrest in human A549 cells assessed as accumulation at S phase at 50 uM after 48 hrs; type: functional
How it was run: (§3)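 Flow cytometry of cell cycle: A549 (5 × 10^5 per 60 mm dish) treated next day with 50 or 100 µM for 24, 48 or 72 h. Adherent and floating cells pooled, fixed in PBS-MeOH 1:2 at 4 °C for at least 18 h, then stained 30 min in the dark with PI 50 µg/mL plus RNase A 50 µg/mL. Sub-G1 taken as the subdiploid fraction; at least three runs.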

A549 [5] = assay: Cell cycle arrest in human A549 cells assessed as accumulation at G2/M phase at 100 uM after 24 hrs; type: functional; how it was run: as §3
A549 [6] = assay: Cell cycle arrest in human A549 cells assessed as accumulation at S phase at 100 uM after 72 hrs; type: functional; how it was run: as §3
A549 [7] = assay: Cell cycle arrest in human A549 cells assessed as accumulation at S phase at 50 uM after 72 hrs; type: functional; how it was run: as §3
A549 [8] = assay: Cell cycle arrest in human A549 cells assessed as accumulation at subG1 phase at 50 uM after 24 hrs; type: functional; how it was run: as §3
A549 [9] = assay: Cytotoxicity against human A549 cells after 72 hrs by TB dye exclusion assay; type: functional, cell-based; settings: A549, 72 h
A549 [10] = assay: Reversal of inhibition of migration in human A549 cells at 10 uM in presence of N-acetyl-l-cysteine; type: functional, cell-based; how it was run: as §1
A549 [11] = assay: Cell cycle arrest in human A549 cells assessed as accumulation at G1 phase at 50 uM after 72 hrs; type: functional; how it was run: as §3
A549 [12] = assay: Induction of apoptosis in human A549 cells assessed as apoptotic nucleosome at 100 uM after 24 hrs; type: functional; how it was run: as §2
A549 [13] = assay: Cell cycle arrest in human A549 cells assessed as accumulation at S phase at 100 uM after 48 hrs; type: functional; how it was run: as §3
A549 [14] = assay: Cell cycle arrest in human A549 cells assessed as accumulation at G1 phase at 100 uM after 48 hrs; type: functional; how it was run: as §3
A549 [15] = assay: Induction of apoptosis in human A549 cells assessed as caspase 3 activation at 100 uM; type: functional, cell-based
How it was run: (§4)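 Caspase-9 and caspase-3 activity: A549 cells given 100 µM for 6-24 h and lysed on ice 1 h. 80 µg lysate incubated with substrate at pH 7.2, 37 °C, 1 h in the dark. Caspase-9 read colorimetrically at 405 nm and caspase-3 with AFC substrate, ex 400 / em 520 nm. Reported as percent change versus the 0 h group.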

A549 [16] = assay: Cytotoxicity against human A549 cells after 72 hrs by MTT assay; type: functional, cell-based; settings: A549, 72 h
A549 [17] = assay: Induction of apoptosis in human A549 cells assessed as apoptotic nucleosome at 1 uM after 24 hrs; type: functional; how it was run: as §2
A549 [18] = assay: Antiproliferative activity against human A549 cells at 100 uM after 72 hrs by MTT assay; type: functional; settings: A549, 72 h, values are per cent of control
How it was run: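 MTT proliferation: A549 grown in medium with 10% FBS to 70-80% confluence, then exposed to compound for 24, 48 or 72 h. MTT added for 3 h at 37 °C, formazan dissolved in 2-propanol, OD 570 nm with 650 nm reference. Expressed as percent of control at 24 h; mean ± SE.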

A549 [19] = assay: Cytotoxicity against human A549 cells after 24 hrs by TB dye exclusion assay; type: functional, cell-based; settings: A549, 24 h
A549 [20] = assay: Induction of cytochrome C release in human A549 cells by ELISA; type: functional, cell-based; settings: TDE = time-dependent effect
How it was run: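 Cytochrome c release: A549 cells given 100 µM or DMSO vehicle for 6, 12, 18 or 24 h at 37 °C. Cytosolic fraction taken by digitonin permeabilization and mitochondrial fraction by detergent lysis, each measured by cytochrome c ELISA. Three experiments, mean ± SE.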

A549 [21] = assay: Induction of p53 level in human A549 cells at 100 uM after 12 hrs by ELISA; type: functional, cell-based
How it was run: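 p53, p21/WAF1 and p27kip1 in A549 lysates by sandwich ELISA after 1, 10 or 100 µM for 6-24 h. Lysate incubated 2 h for p53 and p27kip1, 1 h for p21, at room temperature. HRP-streptavidin and TMB used, absorbance read at 450 nm, values from standard curves. Three experiments, mean ± SE.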

A549 [22] = assay: Cytotoxicity against human A549 cells after 24 hrs by MTT assay; type: functional, cell-based; settings: A549, 24 h
A549 [23] = assay: Inhibition of invasion in human A549 cells; type: functional, cell-based; how it was run: as §1
A549 [24] = assay: Cell cycle arrest in human A549 cells assessed as accumulation at G1 phase at 50 uM after 48 hrs; type: functional; how it was run: as §3
A549 [25] = assay: Inhibition of migration in human A549 cells; type: functional, cell-based; how it was run: as §1
A549 [26] = assay: Cell cycle arrest in human A549 cells assessed as accumulation at G2/M phase at 50 uM after 48 hrs; type: functional; how it was run: as §3
A549 [27] = assay: Induction of apoptosis in human A549 cells assessed as caspase 9 activation at 100 uM; type: functional, cell-based; how it was run: as §4

C=C1OC(=O)/C(=C/CCCCCCCCCCCCC)[C@@H]1O [ISOOBTUSILACTONE A]
Activity (A549 [1]): Active | Activity (A549 [2]): Active | Activity (A549 [3]): 4.5 | Activity (A549 [4]): 46.72% | Activity (A549 [5]): 18.18% | Activity (A549 [6]): 16.24% | Activity (A549 [7]): 47.74% | Activity (A549 [8]): 16.69% | pIC50 (A549 [9]): 6.14 | Activity (A549 [10]): Active | Activity (A549 [11]): 38.62% | Activity (A549 [12]): 25 | Activity (A549 [13]): 41.33% | Activity (A549 [14]): 43.08% | Activity (A549 [15]): Active | pIC50 (A549 [16]): 5.99 | Activity (A549 [17]): 16 | growth, % of control at 100 µM (A549 [18]): 2.75% | pIC50 (A549 [19]): 5.38 | Activity (A549 [20]): tde | Activity (A549 [21]): Active | pIC50 (A549 [22]): 5.29 | Activity (A549 [23]): Active | Activity (A549 [24]): 37.37% | Activity (A549 [25]): Active | Activity (A549 [26]): 15.91% | Activity (A549 [27]): Active

Reference: ChEMBL document CHEMBL1157401, “Anticancer activity of isoobtusilactone A from Cinnamomum kotoense: involvement of apoptosis, cell-cycle dysregulation, mitochondria regulation, and reactive oxygen species” (J Nat Prod, 2008)
